# In ChEMBL document CHEMBL4346661, “Design, synthesis and evaluation of novel diaryl-1,5-diazoles derivatives bearing morpholine as potent dual COX-2/5-LOX inhibitors and antitumor agents” (Eur J Med Chem, 2019):
# pIC50: −log10 of the molar value. Active and inactive are the calls of the source. The calls are words filed in the database; no cut-off is given here.
# Tests used:
# HeLa = assay: Antiproliferative activity against human HeLa cells incubated for 48 hrs by MTT assay; assay type: functional, cell-based
# Procedure, shortened: (§1)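 MTT assay on F10 (murine melanoma), HeLa, A549, MCF-7 and 293T (human renal epithelium) cells. IC50 given as mean ± SD of three independent experiments.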
# B16-F10 [1] = assay: Induction of cell cycle arrest in mouse B16F10 cells assessed as cell accumulation at G1 phase at 25 uM incubated for 48 hrs by propidium iodide staining-based flow cytometric analysis (reference value: 59.73%); assay type: functional
# B16-F10 [2] = assay: Induction of apoptosis in mouse B16F10 cells incubated for 48 hrs by Annexin-V-FITC/propidium iodide staining-based flow cytometric analysis; assay type: functional, cell-based
# Procedure, shortened: (§2)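 F10 cells were exposed to 0, 3.125, 6.25, 12.5 or 25 µM for 48 h. Cells were stained with Annexin V/PI and read by flow cytometry. Data are mean ± SD of three independent experiments.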
# B16-F10 [3] = assay: Induction of apoptosis in mouse B16F10 cells assessed as late apoptosis cells at 3.125 uM incubated for 48 hrs in presence of apoptosis inhibitor z-VAD-fmk by Annexin-V-FITC/propidium iodide staining-based flow cytometric analysis (reference value: 3.13%); assay type: functional
# HEK-293T = assay: Antiproliferative activity against human 293T cells incubated for 48 hrs by MTT assay; assay type: cell-based; procedure, shortened: as §1
# B16-F10 [4] = assay: Induction of apoptosis in mouse B16F10 cells assessed as viable cells at 12.5 uM incubated for 48 hrs in presence of apoptosis inhibitor z-VAD-fmk by Annexin-V-FITC/propidium iodide staining-based flow cytometric analysis (reference value: 92.5%); assay type: functional; conditions: B16-F10, 48 h, read-out: Activity
# B16-F10 [5] = assay: Antitumor activity against mouse B16F10 cells implanted in nude mouse assessed as reduction in tumor size at 20 mg/kg, ip administered once per 2 days for 14 days by caliper method; assay type: functional
# Procedure, shortened: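 Nude mice were given 5×10^6 F10 cells subcutaneously in the right flank. At about 100 mm3, 24 mice were randomized into four groups of vehicle or compound. Dosing was intraperitoneal every two days for two weeks. Tumor volume was recorded every other day. Tumors were excised and weighed after the last treatment, and body weight was monitored.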
# Homo sapiens = organism: Homo sapiens; assay: Selectivity index, ratio of IC50 for COX1 (unknown origin) to IC50 for COX2 (unknown origin)
# Procedure, shortened: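 Ratio of COX-1 IC50 to COX-2 IC50, from human COX-1 and human COX-2 inhibitor screening assay kits. Each IC50 is the concentration giving 50% enzyme inhibition, taken as the mean of four determinations.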
# [6] = Inhibition of 5-LOX assessed as calcium ionophore A23187-stimulated LTB4 production preincubated for 30 mins followed by calcium ionophore A23187 addition and measured after 30 mins by ELISA
# B16-F10 [7] = assay: Induction of apoptosis in mouse B16F10 cells assessed as necrosis cells at 25 uM incubated for 48 hrs in presence of apoptosis inhibitor z-VAD-fmk by Annexin-V-FITC/propidium iodide staining-based flow cytometric analysis (reference value: 0.558%); assay type: functional
# [8] = target: T1, Prostaglandin G/H synthase 2 (Homo sapiens, UniProt P35354); assay: Inhibition of COX2 (unknown origin) using arachidonic acid as substrate incubated for 10 mins by Ellman's reagent based COX-1/COX-2 ELISA assay
# T1 sequence (P35354 whole entry): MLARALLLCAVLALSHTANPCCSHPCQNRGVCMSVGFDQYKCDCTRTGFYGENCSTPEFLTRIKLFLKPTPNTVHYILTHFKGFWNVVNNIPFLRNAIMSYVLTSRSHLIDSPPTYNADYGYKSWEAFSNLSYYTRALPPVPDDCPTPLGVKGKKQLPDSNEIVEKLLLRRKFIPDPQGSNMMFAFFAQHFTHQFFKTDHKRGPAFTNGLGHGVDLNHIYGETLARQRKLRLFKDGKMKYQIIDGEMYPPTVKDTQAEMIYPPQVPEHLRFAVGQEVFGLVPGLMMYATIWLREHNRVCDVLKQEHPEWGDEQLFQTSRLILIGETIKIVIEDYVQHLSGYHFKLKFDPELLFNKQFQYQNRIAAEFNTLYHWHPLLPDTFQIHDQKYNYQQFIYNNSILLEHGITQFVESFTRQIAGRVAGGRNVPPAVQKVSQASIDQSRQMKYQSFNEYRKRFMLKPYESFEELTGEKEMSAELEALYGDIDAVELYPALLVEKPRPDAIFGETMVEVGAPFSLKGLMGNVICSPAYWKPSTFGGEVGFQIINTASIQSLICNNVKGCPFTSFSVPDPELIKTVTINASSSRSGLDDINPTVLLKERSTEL
# B16-F10 [9] = assay: Induction of apoptosis in mouse B16F10 cells assessed as viable cells at 3.125 uM incubated for 48 hrs in presence of apoptosis inhibitor z-VAD-fmk by Annexin-V-FITC/propidium iodide staining-based flow cytometric analysis (reference value: 92.5%); assay type: functional; conditions: B16-F10, 48 h, read-out: Activity
# B16-F10 [10] = assay: Induction of apoptosis in mouse B16F10 cells assessed as early apoptosis cells at 25 uM incubated for 48 hrs in presence of apoptosis inhibitor z-VAD-fmk by Annexin-V-FITC/propidium iodide staining-based flow cytometric analysis (reference value: 3.83%); assay type: functional
# B16-F10 [11] = assay: Induction of apoptosis in mouse B16F10 cells assessed as necrosis cells at 25 uM incubated for 48 hrs by Annexin-V-FITC/propidium iodide staining-based flow cytometric analysis (reference value: 0.186%); assay type: functional; procedure, shortened: as §2
# B16-F10 [12] = assay: Induction of apoptosis in mouse B16F10 cells assessed as viable cells at 25 uM incubated for 48 hrs by Annexin-V-FITC/propidium iodide staining-based flow cytometric analysis (reference value: 94%); assay type: functional; conditions: B16-F10, 48 h, read-out: Activity; procedure, shortened: as §2
# [13] = target: Prostaglandin G/H synthase 1 (Homo sapiens, UniProt P23219); assay: Inhibition of COX1 (unknown origin) using arachidonic acid as substrate incubated for 10 mins by Ellman's reagent based COX-1/COX-2 ELISA assay
# [14] = Metabolic stability in mouse B16F10 cells implanted in nude mouse plasma assessed as peak time at 40 mg/kg, ip measured after 24 to 48 hrs by HPLC analysis; assay type: ADME, organism-based; conditions: in vivo
# Procedure, shortened: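 Tumor-bearing nude mice dosed intraperitoneally. Blood was taken from the eye 24 h later and centrifuged to plasma. The plasma was extracted with ethyl acetate and analysed by HPLC for compound peak retention time.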
# B16-F10 [15] = assay: Induction of apoptosis in mouse B16F10 cells assessed as necrosis cells at 6.25 uM incubated for 48 hrs by Annexin-V-FITC/propidium iodide staining-based flow cytometric analysis (reference value: 0.186%); assay type: functional; procedure, shortened: as §2
# B16-F10 [16] = assay: Antiproliferative activity against mouse B16F10 cells incubated for 48 hrs by MTT assay; assay type: functional, cell-based; conditions: B16-F10, 48 h; procedure, shortened: as §1
# B16-F10 [17] = assay: Inhibition of LPS-induced PGE2 production in mouse B16F10 cells at 6.25 uM incubated for 24 hrs by enzyme immunoassay; assay type: functional, cell-based
# Procedure, shortened: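 F10 cells treated for 24 h alongside LPS (1 µg/ml), test agent at 6.25 µM. Supernatant collected by centrifugation and PGE2 measured with a PGE2 enzyme immunoassay (ELISA) kit. Mean ± SD of three independent experiments.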
# B16-F10 [18] = assay: Induction of cell cycle arrest in mouse B16F10 cells assessed as cell accumulation at S phase at 6.25 uM incubated for 48 hrs by propidium iodide staining-based flow cytometric analysis (reference value: 14.16%); assay type: functional
# Prostaglandin G/H synthase 1, sequence (P23219 whole entry): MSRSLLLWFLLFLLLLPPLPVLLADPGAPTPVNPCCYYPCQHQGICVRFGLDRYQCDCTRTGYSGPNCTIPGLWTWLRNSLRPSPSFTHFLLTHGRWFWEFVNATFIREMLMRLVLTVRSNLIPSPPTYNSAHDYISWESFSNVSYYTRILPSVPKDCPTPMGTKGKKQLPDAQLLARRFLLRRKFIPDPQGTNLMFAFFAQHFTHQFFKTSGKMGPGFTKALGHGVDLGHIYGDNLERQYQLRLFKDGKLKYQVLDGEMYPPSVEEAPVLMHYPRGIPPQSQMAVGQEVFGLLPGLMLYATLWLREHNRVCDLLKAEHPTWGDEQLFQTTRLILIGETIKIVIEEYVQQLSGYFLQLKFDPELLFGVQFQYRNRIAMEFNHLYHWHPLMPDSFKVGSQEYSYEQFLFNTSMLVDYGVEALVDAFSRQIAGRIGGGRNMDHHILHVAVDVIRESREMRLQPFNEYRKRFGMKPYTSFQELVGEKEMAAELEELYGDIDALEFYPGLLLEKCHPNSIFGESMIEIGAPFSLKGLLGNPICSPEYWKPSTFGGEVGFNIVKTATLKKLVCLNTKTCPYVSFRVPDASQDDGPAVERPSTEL
smiles,measurement,setting,value
NS(=O)(=O)c1ccc(-n2nc(C(=O)NCCCN3CCOCC3)cc2-c2ccc(C(F)(F)F)cc2)cc1,pIC50,HeLa,5.09
same,Activity,B16-F10 [1],50.93%
same,Activity,B16-F10 [2],Dose-dependent effect
same,Activity,B16-F10 [3],4.52%
same,pIC50,HEK-293T,3.71
same,viability at 12.5 µM,B16-F10 [4],84%
same,Activity,B16-F10 [5],1076.58 mm3
same,Ratio IC50,Homo sapiens,189
same,pIC50,[6],6.17
same,Activity,B16-F10 [7],0.845%
same,pIC50,[8],6.77
same,viability at 3.125 µM,B16-F10 [9],90.9%
same,Activity,B16-F10 [10],11.3%
same,Activity,B16-F10 [11],1.33%
same,viability at 25 µM,B16-F10 [12],51.8%
same,pIC50,[13],4.49
same,Retention_time,[14],39.95 min
same,Activity,B16-F10 [15],0.366%
same,pIC50,B16-F10 [16],5.19
same,inhibition,B16-F10 [17],Active
same,Activity,B16-F10 [18],15.23%
